Experimental data: ChEMBL document CHEMBL1914380, “Polyalkoxybenzenes from plants. 5. Parsley seed extract in synthesis of azapodophyllotoxins featuring strong tubulin destabilizing activity in the sea urchin embryo and cell culture assays” (J Med Chem, 2011)
The source made the active and inactive calls. The calls are words filed in the database; no cut-off is given here. Where a SMILES comes first, the peptide text is derived from it. The star is where a group is joined. Cbz = O=C(OCc1ccccc1)*; CH2F = FC*

Legend:
Paracentrotus lividus [1] = assay: Antimitotic activity against Paracentrotus lividus embryo assessed as cleavage alteration treated 10 to 25 mins post fertilization followed by 45 to 60 mins before the first mitotic cycle completion by sea urchin embryo assay; format: functional
Paracentrotus lividus [2] = assay: Antimitotic activity against Paracentrotus lividus embryo assessed as cleavage arrest treated 10 to 25 mins post fertilization followed by 45 to 60 mins before the first mitotic cycle completion by sea urchin embryo assay; format: functional
Paracentrotus lividus [3] = assay: Antimitotic activity against Paracentrotus lividus embryo assessed as embryo spinning treated 10 to 25 mins post fertilization followed by 45 to 60 mins before the first mitotic cycle completion by sea urchin embryo assay; format: functional
Paracentrotus lividus [4] = assay: Toxicity against Paracentrotus lividus embryo post hatching; format: organism-based; conditions: in vivo
A549 [5] = assay: Cytotoxicity against human A549 cells assessed as cell viability after 24 hrs by MTT assay; format: functional, cell-based; conditions: A549, 24 h
Outline: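 A549 human lung carcinoma cells; growth inhibition measured by MTT assay. IC50 derived from dose-response curves, mean ± SD of three independent experiments.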

A549 [6] = assay: Inhibition of microtubule polymerization in human A549 cells assessed as total disruption of interphase microtubule network at 0.1 uM after 8 hrs by immunofluorescence microscopy; format: cell-based
Outline: (§1)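 A549 cells incubated 8 h with compound at 0.1, 0.5, 1 and 5 μM; DMSO vehicle as negative control. Microtubules labelled by indirect immunofluorescence and examined by fluorescence microscopy. Value is the concentration giving total interphase microtubule disassembly, from three independent experiments.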

A549 [7] = assay: Inhibition of microtubule polymerization in human A549 cells assessed as total disruption of interphase microtubule network at 0.5 uM after 8 hrs by immunofluorescence microscopy; format: cell-based; outline: as §1
A549 [8] = assay: Inhibition of microtubule polymerization in human A549 cells assessed as total disruption of interphase microtubule network at 1 uM after 8 hrs by immunofluorescence microscopy; format: cell-based; outline: as §1
A549 [9] = assay: Inhibition of microtubule polymerization in human A549 cells assessed as total disruption of interphase microtubule network at 5 uM after 8 hrs by immunofluorescence microscopy; format: cell-based; outline: as §1
Jurkat [10] = assay: Cytotoxicity against human Jurkat cells assessed as cell viability after 48 hrs by trypan blue exclusion assay; format: functional, cell-based
Outline: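 Jurkat T-leukemia cells; proliferation inhibition measured by trypan blue assay, giving IC50.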

Jurkat [11] = assay: Cell cycle arrest in human Jurkat cells assessed as accumulation of cells in G2/M phase at 20 nM after 24 hrs by propidium iodide staining-based flow cytometry; format: functional
Outline: (§2)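 Jurkat cells treated for 24 h, then stained with propidium iodide. DNA content analysed by flow cytometry for cell-cycle distribution.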

Jurkat [12] = assay: Induction of apoptosis in human Jurkat cells assessed as hypodyploid cells at 50 nM after 48 hrs by annexin-V FITC/7-ADD staining-based flow cytometric analysis (reference value: 12.2%); format: functional
Jurkat [13] = assay: Induction of apoptosis in human Jurkat cells assessed as cells with active form of caspase-3 at 50 nM after 48 hrs by annexin-V FITC/7-ADD staining-based flow cytometric analysis (reference value: 7.1%); format: functional
Jurkat [14] = assay: Induction of apoptosis in human Jurkat cells assessed as PARP cleavage at 50 nM after 48 hrs by annexin-V FITC/7-ADD staining-based flow cytometric analysis (reference value: 6.5%); format: functional
Jurkat [15] = assay: Induction of apoptosis in human Jurkat cells assessed as procaspase-9 cleavage at 50 nM after 24 hrs by Western blotting; format: functional, cell-based
Outline: (§3)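 Jurkat cells treated at 50 nM for 24 or 48 h; untreated control, etoposide 2 μM 24 h as comparator. Total lysates prepared in SDS-Laemmli buffer and immunoblotted with monoclonal anti-caspase-9, anti-caspase-2 and anti-procaspase-8 antibodies. β-Actin served as loading control.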

Jurkat [16] = assay: Induction of apoptosis in human Jurkat cells assessed as procaspase-9 cleavage at 50 nM after 48 hrs by Western blotting; format: functional, cell-based; outline: as §3
Jurkat [17] = assay: Induction of apoptosis in human Jurkat cells assessed as procaspase-2 cleavage at 50 nM after 24 hrs by Western blotting; format: functional, cell-based; outline: as §3
Jurkat [18] = assay: Induction of apoptosis in human Jurkat cells assessed as procaspase-2 cleavage at 50 nM after 48 hrs by Western blotting; format: functional, cell-based; outline: as §3
Jurkat [19] = assay: Induction of apoptosis in human Jurkat cells assessed as reduction in procaspase-8 levels at 50 nM after 48 hrs by Western blotting; format: functional, cell-based; outline: as §3
Jurkat [20] = assay: Induction of apoptosis in human Jurkat cells assessed as hypodyploid cells at 50 nM after 48 hrs by annexin-V FITC/7-ADD staining-based flow cytometric analysis in presence of 50 uM Z-VAD-fmk pan-caspase inhibitor; format: functional
A549 [21] = assay: Inhibition of microtubule polymerization in human A549 cells assessed as total disruption of interphase microtubule network at > 5 uM after 8 hrs by immunofluorescence microscopy; format: cell-based
P388 = assay: Cytotoxicity against mouse P388 cells assessed as cell viability after 48 hrs by trypan blue exclusion assay; format: functional, cell-based; conditions: P388, 48 h
A549 [22] = assay: Cell cycle arrest in human A549 cells at 50 uM after 24 hrs using propidium iodide staining by flow cytometry; format: functional, cell-based
Jurkat [23] = assay: Cell cycle arrest in human Jurkat cells assessed as accumulation of cells in G2/M phase at 25 nM after 24 hrs by propidium iodide staining-based flow cytometry; format: functional; outline: as §2
A549 [24] = assay: Cell cycle arrest in human A549 cells assessed as accumulation of cells in G2/M phase after 24 hrs by propidium iodide staining-based flow cytometry; format: functional; conditions: A549, 24 h
Paracentrotus lividus [25] = assay: Antimitotic activity against Paracentrotus lividus embryo assessed as larval malformation at 4 to 5 uM post hatching by microscopic analysis; format: functional, organism-based
Outline: (§4)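 P. lividus hatched blastulae exposed to compound; larval (pluteus) malformations, gastrulation and morphogenesis abnormalities, and developmental abnormalities/embryo death scored microscopically, the latter after 2.5 h of treatment.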

Paracentrotus lividus [26] = assay: Antimitotic activity against Paracentrotus lividus embryo assessed as abnormal gastrula formation at 10 to 20 uM by microscopic analysis; format: functional, organism-based; outline: as §4
Paracentrotus lividus [27] = assay: Induction of apoptosis in Paracentrotus lividus embryo assessed as developmental abnormalities at 40 to 68 uM after 2.5 hrs; format: functional, organism-based; outline: as §4
Jurkat [28] = assay: Cell cycle arrest in human Jurkat cells assessed as accumulation of cells in G0/G1 phase at 2 uM after 24 hrs by propidium iodide staining-based flow cytometry; format: functional
Outline: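 Jurkat cells treated 24 h; DNA content after propidium iodide staining measured by flow cytometry for cell cycle distribution.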

Jurkat [29] = assay: Induction of apoptosis in human Jurkat cells assessed as reduction in procaspase-8 levels at 2 uM after 24 hrs by Western blotting; format: functional, cell-based
Outline: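 Jurkat cells treated 24 h; total lysates prepared in SDS–Laemmli sample buffer and immunoblotted with anti-procaspase-8 monoclonal antibody; β-actin as loading control.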

Paracentrotus lividus [30] = assay: Toxicity against Paracentrotus lividus embryo at 40 to 68 uM after 2.5 hrs; format: organism-based; conditions: in vivo; outline: as §4

SMILES | EC (Paracentrotus lividus [1]) | EC (Paracentrotus lividus [2]) | EC (Paracentrotus lividus [3]) | IC50 (A549 [5]) | inhibition (A549 [6]) | inhibition (A549 [7]) | inhibition (A549 [8]) | inhibition (A549 [9]) | IC50 (Jurkat [10]) | Activity (Jurkat [12]) | Activity (Jurkat [13]) | Activity (Jurkat [14]) | Activity (Jurkat [15]) | Activity (Jurkat [16]) | Activity (Jurkat [17]) | Activity (Jurkat [18]) | Activity (Jurkat [19]) | further results
COc1cc(C2C3=C(COC3=O)Nc3cc4c(cc32)CCCC4)cc(OC)c1OC (stereo not drawn) | 50 nM | 200 nM | 100 nM | 56.5 nM | Active | Active | Active | Active | – | – | – | – | – | – | – | – | – | Activity (Paracentrotus lividus [4]): Toxic
COc1ccc2c(c1)NC1=C(C(=O)OC1)C2c1cc(OC)c2c(c1)OCO2 (stereo not drawn) | 0.5 nM | 5 nM | 50 nM | 15.1 nM | Active | Active | Active | Active | 17.5 nM | 54.9% | 27.8% | 38.3% | Active | Active | Active | Active | inactive | Activity (Jurkat [11]): Active
COC(=O)C[C@H](NC(=O)[C@H](C)NC(=O)[C@@H](NC(=O)OCc1ccccc1)C(C)C)C(=O)CF (Cbz-Val-Ala-Asp(OMe)-CH2F) | – | – | – | – | – | – | – | – | – | – | – | – | – | – | – | – | – | Activity (Jurkat [20]): 28.4%
COc1cc(-c2c3c(nc4cc5c(cc24)OCO5)COC3=O)cc(OC)c1OC | >4000 nM | >4000 nM | >4000 nM | 11900 nM | – | – | – | – | – | – | – | – | – | – | – | – | – | inhibition (A549 [21]): Active; IC50 (P388): > 253000 nM; Activity (A549 [22]): inactive
COc1cc([C@@H]2c3cc4c(cc3[C@H](O)[C@H]3COC(=O)[C@H]23)OCO4)cc(OC)c1OC [PODOFILOX] | 20 nM | 50 nM | 500 nM | 7.47 nM | Active | Active | Active | Active | 25 nM | 55.6% | 28% | 40.7% | Active | Active | Active | Active | inactive | Activity (Jurkat [23]): Active; EC50 (A549 [24]): 16.5 nM
COc1cc([C@@H]2c3cc4c(cc3[C@@H](O[C@@H]3O[C@@H]5CO[C@@H](C)O[C@H]5[C@H](O)[C@H]3O)[C@H]3COC(=O)[C@H]23)OCO4)cc(OC)c1O [ETOPOSIDE] | 2000 nM | >68000 nM | >68000 nM | – | – | – | – | – | – | – | – | – | – | – | – | – | – | Activity (Paracentrotus lividus [25]): Active; Activity (Paracentrotus lividus [26]): Active; Activity (Paracentrotus lividus [27]): Active; Activity (Jurkat [28]): Active; Activity (Jurkat [29]): Active; Activity (Paracentrotus lividus [30]): Toxic
